This note sets out measurements from ChEMBL document CHEMBL1799960, “Diadenosine 5',5''-(boranated)polyphosphonate analogues as selective nucleotide pyrophosphatase/phosphodiesterase inhibitors” (J Med Chem, 2010).

Usually EC50 stands for the concentration giving half of the maximal effect.

Assay [1] addresses T1, Ectonucleoside triphosphate diphosphohydrolase 3 (Homo sapiens) (UniProt O75355).
T1 sequence (whole entry): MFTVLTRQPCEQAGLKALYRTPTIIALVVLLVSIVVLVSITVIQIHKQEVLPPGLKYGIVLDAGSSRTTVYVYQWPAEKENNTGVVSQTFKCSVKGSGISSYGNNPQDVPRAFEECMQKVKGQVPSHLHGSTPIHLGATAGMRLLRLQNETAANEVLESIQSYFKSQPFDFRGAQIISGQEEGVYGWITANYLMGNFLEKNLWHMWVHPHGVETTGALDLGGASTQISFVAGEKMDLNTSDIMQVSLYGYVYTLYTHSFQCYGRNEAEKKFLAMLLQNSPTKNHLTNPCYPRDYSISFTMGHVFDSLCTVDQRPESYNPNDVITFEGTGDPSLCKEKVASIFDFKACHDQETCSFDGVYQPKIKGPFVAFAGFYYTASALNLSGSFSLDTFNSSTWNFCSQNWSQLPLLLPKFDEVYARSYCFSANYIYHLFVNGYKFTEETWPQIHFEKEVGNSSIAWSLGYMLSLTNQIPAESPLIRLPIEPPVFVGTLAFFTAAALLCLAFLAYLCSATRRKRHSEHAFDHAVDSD
The assay is described as follows: Activity of human NTPDase3 expressed in COS7 cells assessed as amount of inorganic phosphate released using ATP as the substrate at 100 uM after 15 mins by malachite green reagent method. Format: cell-based. The note with it: COS-7. The essentials: (§1)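 Crude membrane-enriched protein extract of transiently transfected COS-7 cells, preincubated 3 min at 37 °C in Tris-Ringer buffer pH 7.3. Reaction started with 100 μM ATP, or with the analogue alone at 100 μM to test it as substrate. Stopped after 15 min with malachite green reagent; released Pi read at 630 nm. Mean ± SD, n = 3.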

For assay [2], the target named is T2, Ectonucleoside triphosphate diphosphohydrolase 1 (Homo sapiens) (UniProt P49961).
T2 sequence (whole entry): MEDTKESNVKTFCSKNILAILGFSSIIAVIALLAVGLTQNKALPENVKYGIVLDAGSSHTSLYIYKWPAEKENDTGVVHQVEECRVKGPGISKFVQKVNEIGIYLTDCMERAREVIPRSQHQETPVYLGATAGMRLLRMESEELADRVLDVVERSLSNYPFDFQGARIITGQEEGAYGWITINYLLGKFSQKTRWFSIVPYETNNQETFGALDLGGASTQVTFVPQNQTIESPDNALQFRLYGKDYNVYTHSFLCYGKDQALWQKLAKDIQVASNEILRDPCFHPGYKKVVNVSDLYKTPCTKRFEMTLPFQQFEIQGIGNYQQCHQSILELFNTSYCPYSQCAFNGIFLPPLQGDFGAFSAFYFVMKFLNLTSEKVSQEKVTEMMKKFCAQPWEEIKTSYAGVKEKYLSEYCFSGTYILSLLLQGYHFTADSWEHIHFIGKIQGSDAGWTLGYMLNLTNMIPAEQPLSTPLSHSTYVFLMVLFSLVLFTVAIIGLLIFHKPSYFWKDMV
The assay is described as follows: Inhibition of human NTPDase1 expressed in COS7 cells assessed as amount of inorganic phosphate released using ATP as the substrate at 100 uM after 15 mins by malachite green reagent method. Format: cell-based. The note with it: COS-7. The essentials: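 Protein extracts of transfected COS-7 cells (ecto-5'-nucleotidase: 100 μM AMP substrate; NTPDases: 100 μM ATP) were preincubated 3 min at 37 °C in Tris-Ringer pH 7.3 with inhibitor at 100 μM final. After 15 min, malachite green stop; Pi read at 630 nm. Activity given as % of substrate-only control. Mean ± SD of three experiments in triplicate.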

The target in assay [3] is T3, P2Y purinoceptor 11 (Homo sapiens) (UniProt Q96G91).
T3 sequence (whole entry): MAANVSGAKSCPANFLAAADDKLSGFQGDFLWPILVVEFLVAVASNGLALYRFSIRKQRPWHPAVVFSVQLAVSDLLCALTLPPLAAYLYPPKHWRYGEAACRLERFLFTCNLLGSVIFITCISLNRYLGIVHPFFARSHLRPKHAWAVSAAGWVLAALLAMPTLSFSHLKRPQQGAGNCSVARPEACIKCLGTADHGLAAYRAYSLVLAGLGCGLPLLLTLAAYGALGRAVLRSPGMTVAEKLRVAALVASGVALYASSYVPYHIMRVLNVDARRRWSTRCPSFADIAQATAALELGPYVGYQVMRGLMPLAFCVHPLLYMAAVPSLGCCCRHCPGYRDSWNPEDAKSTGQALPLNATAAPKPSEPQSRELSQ
The assay is described as follows: Agonist activity at GFP tagged-human P2Y11 receptor expressed in human 1321N1 cells assessed as elevation in calcium level at 50 uM after 30 mins by fluorescence spectrophotometric analysis. Format: functional, cell-based.

A further assay has as its target T4, P2Y purinoceptor 11 (Homo sapiens, UniProt Q96G91).
T4 sequence (Q96G91 whole entry): T3 sequence (whole entry)
The assay is described as follows: Agonist activity at GFP tagged-human P2Y11 receptor expressed in human 1321N1 cells assessed as elevation in calcium level after 30 mins by fluorescence spectrophotometric analysis. It counts as functional, cell-based.

Assay [4] deals with T5, Ectonucleoside triphosphate diphosphohydrolase 2 (Homo sapiens) (UniProt Q9Y5L3).
T5 sequence (whole entry): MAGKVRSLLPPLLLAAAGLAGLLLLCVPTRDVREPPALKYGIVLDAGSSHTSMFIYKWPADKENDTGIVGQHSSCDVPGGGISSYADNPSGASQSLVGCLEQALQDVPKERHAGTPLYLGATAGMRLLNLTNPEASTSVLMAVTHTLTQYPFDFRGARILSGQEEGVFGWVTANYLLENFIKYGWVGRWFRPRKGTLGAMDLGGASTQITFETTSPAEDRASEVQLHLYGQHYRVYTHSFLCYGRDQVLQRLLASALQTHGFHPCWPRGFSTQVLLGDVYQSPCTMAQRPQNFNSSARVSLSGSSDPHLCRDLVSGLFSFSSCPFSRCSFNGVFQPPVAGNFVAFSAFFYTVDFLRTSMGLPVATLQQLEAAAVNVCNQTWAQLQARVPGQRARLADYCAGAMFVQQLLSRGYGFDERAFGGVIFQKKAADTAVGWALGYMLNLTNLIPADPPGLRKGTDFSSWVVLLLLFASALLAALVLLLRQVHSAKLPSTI
The assay is described as follows: Activity of human NTPDase2 expressed in COS7 cells assessed as amount of inorganic phosphate released using ATP as the substrate at 100 uM after 15 mins by malachite green reagent method. It counts as cell-based. The note with it: COS-7. The essentials:
as §1

Each structure is given as a SMILES string. The source made the active and inactive calls. The calls are words filed in the database; no cut-off is given here. Some results are limits rather than exact numbers.

For the molecule `Nc1ncnc2c1ncn2[C@H]1C[C@H](O)[C@@H](COP(=O)(O)CP(=O)(O)OP(=O)(O)CP(=O)(O)OC[C@H]2O[C@@H](n3cnc4c(N)ncnc43)C[C@@H]2O)O1`, the Activity in assay [1] was 1.8%. For the same molecule, the inhibition entry in assay [2] was “inactive”. The outcome in assay [3] was inactive.

Take `BP(=O)(OP(=O)(O)CP(=O)(O)OC[C@H]1O[C@@H](n2cnc3c(N)ncnc32)[C@H](O)[C@@H]1O)OP(=O)(O)CP(=O)(O)OC[C@H]1O[C@@H](n2cnc3c(N)ncnc32)[C@H](O)[C@@H]1O`: the EC50 at P2Y purinoceptor 11 was 13 µM. For the same molecule, the inhibition result in assay [2] is “inactive”.

Regarding `Nc1ncnc2c1ncn2[C@@H]1O[C@H](COP(=O)(O)CP(=O)(O)OP(=O)(O)CP(=O)(O)OC[C@H]2O[C@@H](n3cnc4c(N)ncnc43)[C@H](O)[C@@H]2O)[C@@H](O)[C@H]1O`, the half-maximal effective concentration (EC50) on P2Y purinoceptor 11 was at least 40 µM. Further, the values for the Activity in assay [1] and in assay [4] were 5.3% and 0.1%, respectively. Also, in assay [2], the inhibition result was “inactive”.

`BP(=O)(OP(=O)(O)CP(=O)(O)OC[C@H]1O[C@@H](n2cnc3c(N)ncnc32)C[C@@H]1O)OP(=O)(O)CP(=O)(O)OC[C@H]1O[C@@H](n2cnc3c(N)ncnc32)C[C@@H]1O`: the Activity in assay [4] was 0.2%. Further, in assay [2], the inhibition result is “inactive”. The outcome in assay [3] was inactive.
